Experimental data taken from ChEMBL document CHEMBL3797182, “In vitro evaluation of imidazo[4,5-c]quinolin-2-ones as gametocytocidal antimalarial agents” (Bioorg Med Chem Lett, 2016).
pIC50: −log10 of the molar value.

How the values were obtained:
Plasmodium falciparum [1] = assay: Gametocytocidal activity against Plasmodium falciparum after 72 hrs by Alamar Blue assay; type: functional, organism-based
Plasmodium falciparum [2] = assay: Antimalarial activity against chloroquine-sensitive asexual blood stage of Plasmodium falciparum 3D7 infected in RBC after 72 hrs by SYBR Green assay; type: functional, organism-based; conditions: 3D7, 72 h
Procedure, shortened: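 Asexual blood-stage P. falciparum 3D7 (chloroquine-sensitive) parasites. 1536-well format, 11-point dose-response, duplicate tests. Torin 2 served as positive control and DMSO as negative control.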

Plasmodium falciparum [3] = assay: Gametocytocidal activity against chloroquine-sensitive late gametocytic stage (III to V) of Plasmodium falciparum 3D7 after 72 hrs by Alamar Blue assay; type: functional, organism-based; conditions: 3D7, 72 h
Procedure, shortened: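 Late-stage (III–V) P. falciparum 3D7 gametocytes. AlamarBlue redox indicator reads cytosolic metabolic activity as a measure of gametocyte viability. 1536-well format, 11-point dose-response, duplicates. Torin 2 positive control, DMSO negative control.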

HepG2 = assay: Cytotoxicity against human HepG2 cells assessed as cell viability after 24 hrs; type: cell-based; conditions: HepG2, 24 h
Procedure, shortened: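 HepG2 cell viability as general cytotoxicity. 1536-well, 11-point dose-response in duplicate, top concentration 46 μM. Torin 2 positive control, DMSO negative control.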

Plasmodium falciparum [4] = assay: Selectivity ratio of IC50 for chloroquine-sensitive late gametocytic stage (III to V) of Plasmodium falciparum 3D7 to IC50 for chloroquine-sensitive asexual blood stage of Plasmodium falciparum 3D7; type: functional

pIC50 (Plasmodium falciparum [2])	SMILES	pIC50 (Plasmodium falciparum [1])	pIC50 (Plasmodium falciparum [3])	pIC50 (HepG2)	Ratio IC50 (Plasmodium falciparum [4])
	Nc1ccc(-c2ccc3ncc4ccc(=O)n(-c5cccc(C(F)(F)F)c5)c4c3c2)cn1	8.10			
6.13	Cc1ccc(-c2ccc3ncc4c(c3c2)n(-c2cccc(C(F)(F)F)c2)c(=O)n4C)cc1		6.28	< 4.35	1
